Measurements: ChEMBL document CHEMBL3526015, “Metabolism of the c-Fos/activator protein-1 inhibitor T-5224 by multiple human UDP-glucuronosyltransferase isoforms” (Drug Metab Dispos, 2011)

Legend:
Type in all cases: ADME
[1] = substrate: O=C(O)CCc1cc(C(=O)c2ccc(OC3CCCC3)cc2O)ccc1OCc1ccc2c(O)noc2c1; experiment: Drug metabolism assessed as Kcat to Km ratio for human UGT1A3-mediated T-5224 hydroxyl O-glucuronide formation per mg protein after 10 to 60 mins in presence of UDP-glucuronic acid by HPLC method
In short: (§1)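 Kinetics used recombinant UGT1A1, 1A3 or 1A8 (0.1 mg protein/mL) with T-5224 at 1–50 μM, 2 mM UDPGA and 60 min at 37°C, in triplicate. G2/G3 were measured by HPLC at 290 nm and fitted to a substrate-inhibition model (Vmax, Km, Ksi). UGT content was quantified by immunoblot, and kcat = Vmax/E0 was derived from it.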

[2] = substrate: O=C(O)CCc1cc(C(=O)c2ccc(OC3CCCC3)cc2O)ccc1OCc1ccc2c(O)noc2c1; experiment: Drug metabolism assessed as human UGT1A3-mediated T-5224 acyl O-glucuronide formation after 10 to 60 mins in presence of UDP-glucuronic acid by HPLC method; in short: as §1
[3] = substrate: O=C(O)CCc1cc(C(=O)c2ccc(OC3CCCC3)cc2O)ccc1OCc1ccc2c(O)noc2c1; experiment: Drug metabolism assessed as Kcat to Km ratio for human UGT1A3-mediated T-5224 acyl O-glucuronide formation per mg protein after 10 to 60 mins in presence of UDP-glucuronic acid by HPLC method; in short: as §1
[4] = substrate: O=C(O)CCc1cc(C(=O)c2ccc(OC3CCCC3)cc2O)ccc1OCc1ccc2c(O)noc2c1; experiment: Drug metabolism assessed as human UGT1A3-mediated T-5224 hydroxyl O-glucuronide formation after 10 to 60 mins in presence of UDP-glucuronic acid by HPLC method; in short: as §1
[5] = substrate: O=C(O)CCc1cc(C(=O)c2ccc(OC3CCCC3)cc2O)ccc1OCc1ccc2c(O)noc2c1; experiment: Drug metabolism assessed as human UGT1A8-mediated T-5224 hydroxyl O-glucuronide formation after 10 to 60 mins in presence of UDP-glucuronic acid by HPLC method; in short: as §1

| Protein | kcat/Km [1] [M⁻¹ s⁻¹] | Km [2] [µM] | kcat [2] [s⁻¹] | kcat/Km [3] [M⁻¹ s⁻¹] | Km [4] [µM] | kcat [4] [s⁻¹] | Km [5] [µM] | Vmax [5] [µmol/min] | kcat [5] [s⁻¹] | kcat/Km [5] [M⁻¹ s⁻¹] |
| --- | --- | --- | --- | --- | --- | --- | --- | --- | --- | --- |
| UDP-glucuronosyltransferase 1A3 (Homo sapiens) (protein) MATGLQVPLPWLATGLLLLLSVQPWAESGKVLVVPIDGSHWLSMREVLRELHARGHQAVVLTPEVNMHIKEENFFTLTTYAISWTQDEFDRHVLGHTQLYFETEHFLKKFFRSMAMLNNMSLVYHRSCVELLHNEALIRHLNATSFDVVLTDPVNLCAAVLAKYLSIPTVFFLRNIPCDLDFKGTQCPNPSSYIPRLLTTNSDHMTFMQRVKNMLYPLALSYICHAFSAPYASLASELFQREVSVVDILSHASVWLFRGDFVMDYPRPIMPNMVFIGGINCANRKPLSQEFEAYINASGEHGIVVFSLGSMVSEIPEKKAMAIADALGKIPQTVLWRYTGTRPSNLANNTILVKWLPQNDLLGHPMTRAFITHAGSHGVYESICNGVPMVMMPLFGDQMDNAKRMETKGAGVTLNVLEMTSEDLENALKAVINDKSYKENIMRLSSLHKDRPVEPLDLAVFWVEFVMRHKGAPHLRPAAHDLTWYQYHSLDVIGFLLAVVLTVAFITFKCCAYGYRKCLGKKGRVKKAHKSKTH | 774 | 7.21 | 0.00182 | 252 | 17.9 | 0.0138 |  |  |  |  |
| UDP-glucuronosyltransferase 1A8 (Homo sapiens) (protein) MARTGWTSPIPLCVSLLLTCGFAEAGKLLVVPMDGSHWFTMQSVVEKLILRGHEVVVVMPEVSWQLGKSLNCTVKTYSTSYTLEDLDREFMDFADAQWKAQVRSLFSLFLSSSNGFFNLFFSHCRSLFNDRKLVEYLKESSFDAVFLDPFDACGLIVAKYFSLPSVVFARGIACHYLEEGAQCPAPLSYVPRILLGFSDAMTFKERVRNHIMHLEEHLFCQYFSKNALEIASEILQTPVTAYDLYSHTSIWLLRTDFVLDYPKPVMPNMIFIGGINCHQGKPLPMEFEAYINASGEHGIVVFSLGSMVSEIPEKKAMAIADALGKIPQTVLWRYTGTRPSNLANNTILVKWLPQNDLLGHPMTRAFITHAGSHGVYESICNGVPMVMMPLFGDQMDNAKRMETKGAGVTLNVLEMTSEDLENALKAVINDKSYKENIMRLSSLHKDRPVEPLDLAVFWVEFVMRHKGAPHLRPAAHDLTWYQYHSLDVIGFLLAVVLTVAFITFKCCAYGYRKCLGKKGRVKKAHKSKTH |  |  |  |  |  |  | 6.05 | 0.000206 | 0.00184 | 303 |
